Data set [1] relates to Pontederia vaginalis. Briefly: Post-emergence herbicidal activity against three-leaf stage Monochoria vaginalis under green-house condition by water injection treatment method. The class given is functional. The essentials: (§1)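 Greenhouse paddy test. Seed was sown on saturated Metro Mix, covered with about 0.5 cm mix and held 48 h dark at 30 °C, 95% RH; about 15 d from seed soaking to treatment. Treatment solution was injected into the water. Rates were set per pot surface area, with serial rates made by halving the volume delivered. Held at 16 h day length, 29 °C.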

Data set [2] concerns Schoenoplectiella juncoides. Description: Post-emergence herbicidal activity against two to three-leaf stage Schoenoplectiella juncoides under field condition by foliar application method. Type of data set: functional.
The subject of data set [3] is Echinochloa crus-galli. Description: Post-emergence herbicidal activity against 2-3-leaf stage Echinochloa crus-galli (barnyard grass) under field condition by foliar application method. The class given is functional.
Data set [4] relates to Oryza sativa. Description: Phytotoxicity against two to three-leaf stage indica Oryza sativa (rice) under field condition by foliar application method. The class given is organism-based. As to conditions: in vivo.
Data set [5] concerns Schoenoplectiella juncoides. Briefly: Post-emergence herbicidal activity against three-leaf stage Schoenoplectiella juncoides under field condition by water injection treatment method. Type of data set: functional. The essentials:
(§2)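 Field trials: water-injected treatment applied to transplanted japonica rice and to weeds at the three-leaf stage, under rice-growing conditions in several countries.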

Data set [6] deals with Pontederia vaginalis. Briefly: Post-emergence herbicidal activity against three-leaf stage Monochoria vaginalis under field condition by water injection treatment method. Type of data set: functional. The essentials: as §2
The subject of data set [7] is Oryza sativa. Briefly: Phytotoxicity against three-leaf stage Oryza sativa (rice) under field condition by water injection treatment method. The class given is organism-based. The essentials:
as §2

Data set [8] relates to Echinochloa crus-galli. Briefly: Post-emergence herbicidal activity against three-leaf stage Echinochloa crus-galli (barnyard grass) under field condition by water injection treatment method. The class given is functional. In a few lines:
as §2

For a further data set, the system named is Cyperus difformis. Description: Post-emergence herbicidal activity against three-leaf stage Cyperus difformis under green-house condition by water injection treatment method. The class given is functional. The essentials: as §1
The subject of data set [9] is Schoenoplectiella juncoides. Description: Post-emergence herbicidal activity against three-leaf stage Schoenoplectiella juncoides under green-house condition by water injection treatment method. Type of data set: functional. The essentials:
as §1

Data set [10] deals with Echinochloa crus-galli. Description: Post-emergence herbicidal activity against three-leaf stage Echinochloa crus-galli (barnyard grass) under green-house condition by water injection treatment method. The class given is functional. The essentials:
as §1

The test system of data set [11] is Oryza sativa. Briefly: Phytotoxicity against three-leaf stage Oryza sativa (rice) under green-house condition by water injection treatment method. Type of data set: organism-based. The essentials:
as §1

Another data set deals with Ipomoea hederacea. Briefly: Post-emergence herbicidal activity against Ipomoea hederacea (ivy-leaved morning glory) compound treated as foliar application measured after 2 weeks. The class given is functional. In a few lines:
(§3)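 Greenhouse post-emergence foliar screen in 64 cm² pots. Seed treatments were used on some species to aid germination. Plants were grown 7–21 days at 23–29 °C day/22–28 °C night under a 15 h photoperiod. Sprayed at 2–12 cm height and the 1–4 true leaf stage.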

In the next data set the test system is Veronica hederifolia. Briefly: Post-emergence herbicidal activity against Veronica hederifolia compound treated as foliar application measured after 2 weeks. Type of data set: functional. The essentials: as §3
The next data set deals with Abutilon theophrasti. Description: Post-emergence herbicidal activity against Abutilon theophrasti (velvetleaf) compound treated as foliar application measured after 2 weeks. The class given is functional. In a few lines: as §3
The next data set deals with Amaranthus retroflexus. Briefly: Post-emergence herbicidal activity against Amaranthus retroflexus compound treated as foliar application measured after 2 weeks. The class given is functional. The essentials: as §3
In another data set the test system is Ipomoea. Briefly: Post-emergence herbicidal activity against Ipomoea spp. compound treated as foliar application measured after 2 weeks. The class given is functional. In a few lines:
as §3

A further data set relates to Helianthus. Briefly: Post-emergence herbicidal activity against Helianthus spp. compound treated as foliar application measured after 2 weeks. The class given is functional. The essentials:
as §3

Another data set concerns Chenopodium album. Briefly: Post-emergence herbicidal activity against Chenopodium album compound treated as foliar application measured after 2 weeks. The class given is functional. In a few lines: as §3
The next data set deals with Datura stramonium. Briefly: Post-emergence herbicidal activity against Datura stramonium compound treated as foliar application measured after 2 weeks. Type of data set: functional. In a few lines: as §3
The next data set has as its system Xanthium strumarium. Description: Post-emergence herbicidal activity against Xanthium strumarium (cocklebur) compound treated as foliar application measured after 2 weeks. Type of data set: functional. The essentials:
as §3

In data set [12] the test system is Echinochloa crus-galli. Description: Post-emergence herbicidal activity against 3-4-leaf stage Echinochloa crus-galli (barnyard grass) under field condition by foliar application method. The class given is functional.
The test system of data set [13] is Oryza sativa. Description: Phytotoxicity against three to four-leaf stage japonica Oryza sativa (rice) under field condition by foliar application method. The class given is organism-based. As to conditions: in vivo.
For a further data set, the system named is Avena fatua. Description: Post-emergence herbicidal activity against Avena fatua compound treated as foliar application measured after 2 weeks. The class given is functional. The essentials: as §3
The subject of data set [14] is Oryza sativa. Description: Phytotoxicity against Oryza sativa (rice). Type of data set: organism-based. The settings on record: in vivo.
The subject of the next data set is Digitaria sanguinalis. Description: Post-emergence herbicidal activity against Digitaria sanguinalis (hairy crabgrass) compound treated as foliar application measured after 2 weeks. The class given is functional. The essentials: as §3
The next data set deals with Sorghum halepense. Description: Post-emergence herbicidal activity against Sorghum halepense (Johnson grass) compound treated as foliar application measured after 2 weeks. The class given is functional. The essentials: as §3
The test system of a further data set is Setaria faberi. Description: Post-emergence herbicidal activity against Setaria faberi (Giant Foxtail) compound treated as foliar application measured after 2 weeks. Type of data set: functional. In a few lines:
as §3

For data set [15], the system named is Echinochloa crus-galli. Briefly: Post-emergence herbicidal activity against Echinochloa crus-galli (barnyard grass) compound treated as foliar application measured after 2 weeks. The class given is functional. In a few lines: as §3
The subject of the next data set is Alopecurus. Briefly: Post-emergence herbicidal activity against Alopecurus spp. compound treated as foliar application measured after 2 weeks. The class given is functional. In a few lines: as §3
The next data set concerns Fallopia convolvulus. Briefly: Post-emergence herbicidal activity against Fallopia convolvulus compound treated as foliar application measured after 2 weeks. The class given is functional. In a few lines: as §3
The test system of the next data set is Stellaria media. Briefly: Post-emergence herbicidal activity against Stellaria media compound treated as foliar application measured after 2 weeks. Type of data set: functional. In a few lines:
as §3

In the next data set the test system is Sesbania herbacea. Description: Post-emergence herbicidal activity against three to four-leaf stage Sesbania herbacea under field condition by foliar application method. The class given is functional.

Structures are written as SMILES.

On to `COc1cnc(OC)n2nc(NS(=O)(=O)c3c(OC(CF)CF)cccc3C(F)(F)F)nc12`, for which the GR80 amounted to 1 gAi/ha in the data set with Pontederia vaginalis [1]; 20 gAi/ha in data set [2]; 15 gAi/ha in the data set with Echinochloa crus-galli [3]; 15 gAi/ha in [5]; 12 gAi/ha in the data set with Pontederia vaginalis [6]; 35 gAi/ha in the data set on Echinochloa crus-galli [8]. Also, the GR80 turned out to be 31 gAi/ha with Cyperus difformis, 9 gAi/ha in [9] and 14 gAi/ha in the data set with Echinochloa crus-galli [10]. Further, the GR10 with Oryza sativa [4] was > 70 gAi/ha; in the data set with Oryza sativa [7], 70 gAi/ha. The molecule also gave a GR20 in the data set with Oryza sativa [11] of 140 gAi/ha.

`COc1cnc(OC)n2nc(NS(=O)(=O)c3c(OCCF)cccc3C(F)(F)F)nc12`: the GR80 in the data set on Ipomoea hederacea, in the data set with Veronica hederifolia, in the data set on Abutilon theophrasti, in the data set on Amaranthus retroflexus, with Ipomoea and with Helianthus was 6 ppm in each case. Further, the GR80 in the data set with Chenopodium album is 6 ppm; in the data set on Datura stramonium it was 6 ppm; in the data set with Xanthium strumarium it was 6 ppm; in the data set on Pontederia vaginalis [1], 5.2 gAi/ha; in the data set on Echinochloa crus-galli [12], 12 gAi/ha; in data set [2], 4 gAi/ha. Further, the GR80 worked out at 5 gAi/ha in the data set on Echinochloa crus-galli [3]; 5 gAi/ha in data set [5]; 4.4 gAi/ha in the data set on Pontederia vaginalis [6]; 19 gAi/ha in the data set with Echinochloa crus-galli [8]; 8 gAi/ha in the data set on Cyperus difformis; 9 gAi/ha in [9]. Also, the GR80 stood at 10 gAi/ha with Echinochloa crus-galli [10]; 66 ppm in the data set with Avena fatua; 66 ppm with Digitaria sanguinalis; 66 ppm in the data set with Sorghum halepense; 66 ppm in the data set with Setaria faberi; 1 ppm with Echinochloa crus-galli [15]. Besides, the GR80 with Alopecurus came to 66 ppm; in the data set with Fallopia convolvulus it was 6 ppm; in the data set on Stellaria media, 6 ppm; in the data set with Sesbania herbacea, 10 gAi/ha. In addition, the GR10 with Oryza sativa [13] was 12 gAi/ha; in the data set with Oryza sativa [4], > 70 gAi/ha; with Oryza sativa [7], 8 gAi/ha. Besides, the GR20 in the data set with Oryza sativa [11] was found to be 14 gAi/ha; in the data set on Oryza sativa [14], 250 ppm.

As for `COc1cnc(OC)n2nc(NS(=O)(=O)c3c(OCC(F)F)cccc3C(F)(F)F)nc12` [PENOXSULAM], the GR80 in the data set on Pontederia vaginalis [1] was <2 gAi/ha; with Echinochloa crus-galli [12], 9 gAi/ha; in data set [2], 6 gAi/ha; in the data set on Echinochloa crus-galli [3] it was 7 gAi/ha; in data set [5], 9 gAi/ha; in the data set on Pontederia vaginalis [6] it was 6 gAi/ha. The GR80 in the data set with Echinochloa crus-galli [8] is reported as 26 gAi/ha; in the data set on Cyperus difformis, 14 gAi/ha; in [9], 12 gAi/ha; in the data set on Echinochloa crus-galli [10] it was 12 gAi/ha; with Sesbania herbacea, 7 gAi/ha. In addition, the GR10 is given as 65 gAi/ha in the data set with Oryza sativa [13], > 70 gAi/ha with Oryza sativa [4] and 35 gAi/ha with Oryza sativa [7]. This molecule came in with a GR20 in the data set with Oryza sativa [11] of 75 gAi/ha.

Source of the values: ChEMBL document CHEMBL3046654, “Penoxsulam--structure-activity relationships of triazolopyrimidine sulfonamides” (Bioorg Med Chem, 2009).
